Results collected from several papers.
Lines come from different studies, so protocols differ.
Observed: cell growth or viability

| SMILES | cell line | assay | conditions | measurement | value |
| --- | --- | --- | --- | --- | --- |
| COc1cccc(Oc2ccccc2NC(=O)CNC(=O)c2cccc3ccccc23)c1 | NCI/ADR-RES | SRB | 48 h | GI50 | 240 nM |
| Cc1cc(C)n(C(=S)[S][Au][PH](CCCCCC[PH]([Au][S]C(=S)n2nc(C)cc2C)(c2ccccc2)c2ccccc2)(c2ccccc2)c2ccccc2)n1 | NCI/ADR-RES | SRB |  | GI50 | 1300 nM |
| CC1=C(O)C(=O)C=C2C1=CC=C1[C@@]2(C)CC[C@@]2(C)[C@@H]3C[C@](C)(C(=O)OCCCBr)CC[C@]3(C)CC[C@]12C | MGC-803 | MTT | 48 h | IC50 | 400 nM |
| S=C([S][Au-][P+](CCCCCC[P+]([Au-][S]C(=S)n1cccn1)(c1ccccc1)c1ccccc1)(c1ccccc1)c1ccccc1)n1cccn1 | NCI/ADR-RES | SRB |  | GI50 | 3990 nM |
| O=C(O)c1ccc(CN2CCC(CN[C@@H]3C[C@H]3c3ccccc3)CC2)cc1 | NCI-H510A | resazurin | 10 days | EC50 | 109 nM |
| C=CC(=O)N1CCN(c2nc(=O)n(-c3c(C)ccnc3C(C)C)c3nc(-c4c(O)cccc4F)c(F)cc23)[C@@H](C)C1 | GP2d |  | 5 days | EC50 | > 10000 nM |
| Cn1nnc2c(C(N)=O)ncn2c1=O | HGC-27 |  |  | EC50 | 176000 nM |
| COc1ccc(-c2ccc(-c3ccc(C(=N)N)nc3)s2)cc1 | NCI/ADR-RES | SRB |  | GI50 | 1940 nM |
| C=CC(=O)N1CCN(c2cc(-c3noc([C@@]4(C)CCCc5sc(N)c(C#N)c54)n3)nc(N3CCN(C)C[C@@H]3C)c2)CC1 | GP2d |  | 5 days | EC50 | 4500 nM |
| COc1ccc(-c2ccc(-c3ccc(C(=N)N)nc3)s2)cc1Cl | NCI/ADR-RES | SRB |  | GI50 | 2010 nM |
| CN1CCN(C(=O)[C@H](CCCN[C@@H]2C[C@H]2c2ccc(F)cc2)NC(=O)c2ccc(-n3ccnn3)cc2)CC1 | NCI-H510A | resazurin | 10 days | EC50 | 10.5 nM |
